# Most compounds without a hit are left out; they make up all but 2.6% or so of the library.
# RAD54 branch – RAD54 (human) branch migration inhibition. RAD54 Holliday junction branch migration, FAM/BHQ fluorescence. inhibition, % at 10.4 µM. 360,000 tested, 0.14% active;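 active means mean normalized replicate activity at least 40 and at least half of replicates scoring 40 or more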;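 further: 0% = median of neutral control wells and 100% = median of positive control wells; inhibitors cause a drop in the FAM fluorescence signal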
# INS-1E GSIS act – GLuc luminescence reporter in INS-1E cells, primary screen for activators of glucose-dependent secretion of insulin | INS-1E GLuc reporter insulin secretion, 2-3 h | activation, % at 16.6 µM | 370,000 tested, 0.61% active | AID 743287;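 active means lowest replicate activation of at least 40%, so every replicate reaches that level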;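 further: 0% = median of neutral control wells and 100% = median of IBMX positive control wells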
# AF4-AF9 inh – MLL-AF4/AF9 protein interaction inhibition. AlphaScreen, biotin-AF4 peptide binding to FLAG-AF9. inhibition, % at 10 µM. 350,000 tested, 0.47% active. AID 651704;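 active means every replicate reaching a set inhibition limit, whatever the replicate mean, cut at about 25% in these data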;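 further: 0% = plate neutral control median and 100% = total signal loss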
# E-selectin induc – induces E-selectin expression in human endothelial cells. HUVEC E-selectin immunofluorescence imaging; normalized: neutral wells 0, TNF-alpha wells 100. P16581. AID 686992. activation, % at 7.58 µM. 260,000 tested, 0.37% active;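 active means mean E-selectin-positive cell signal at least 10% of the positive control, reached in at least 60% of replicates, without over 20% cell loss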
#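 Assay system: HUVEC primary endothelial cells. Input: 3,000 HUVEC seeded per well. Doses: one compound dose added by pin transfer. Read-out basis: % PE-positive cells. Benchmarks: TNF-alpha high, DMSO low. Detection: immunofluorescence imaging. Buffer or medium: EGM-2, gelatin.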
# rRNA inh HTS – inhibitors of bacterial rRNA selective over humanized ribosomes. E. coli WT GFP vs humanized-ribosome RFP mutants, fluorescence, 24 h; active compounds read low; DMSO median 0, no signal -100. GFP signal change (wild-type ribosome), % (no concentration beside the values). 350,000 tested, 1.6% active;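 active means significant combined selectivity score with lowered wild-type GFP, culture density cut under 30%, mutant RFP and density less affected; inactive means any of these conditions unmet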
# RAD52 anneal inh – blocks human RAD52 DNA annealing. P43351. 360,000 tested, 0.46% active. AID 651710. inhibition, % at 18.7 µM. recombinant RAD52 DNA annealing, FRET fluorescence;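 active means every replicate showing at least 50% inhibition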
# Target sequence (P43351 whole entry, looked up): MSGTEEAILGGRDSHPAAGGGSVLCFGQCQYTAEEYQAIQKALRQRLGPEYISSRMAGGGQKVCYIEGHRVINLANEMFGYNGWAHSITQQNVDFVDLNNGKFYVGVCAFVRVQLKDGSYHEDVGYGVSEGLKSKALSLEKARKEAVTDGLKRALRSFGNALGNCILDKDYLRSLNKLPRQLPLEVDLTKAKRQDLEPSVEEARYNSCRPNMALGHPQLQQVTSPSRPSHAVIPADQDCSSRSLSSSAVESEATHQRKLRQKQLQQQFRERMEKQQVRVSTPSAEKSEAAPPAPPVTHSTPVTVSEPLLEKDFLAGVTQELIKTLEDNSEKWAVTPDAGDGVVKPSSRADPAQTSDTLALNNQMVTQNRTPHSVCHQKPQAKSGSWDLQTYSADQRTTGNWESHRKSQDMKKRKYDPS
# An asterisk follows results filed as active; nt = no result shown.
SMILES,RAD54 branch,INS-1E GSIS act,AF4-AF9 inh,E-selectin induc,rRNA inh HTS,RAD52 anneal inh
CCN(c1ccc(NC(=O)COC(=O)c2ccc(C)s2)cc1)C(C)C,-4,-22,21,nt,-27*,-11
O=C(C[C@@H]1CC[C@@H]2[C@H](COC[C@@H](O)CN2C(=O)c2ccc(F)cc2)O1)NCCCN1CCOCC1,-14,12,-16,0,-1,-58
COc1cc(NC(=O)c2ccco2)c(OC)cc1NC(=O)c1cc(OC)c(OC)c(OC)c1,-1,-4,nt,nt,nt,nt
Cc1ccc(NC(=O)Nc2ccc3c(c2)N(C)C(=O)CS3)cc1C,-4,-20,3,nt,-13*,-113
CO[C@@H]1CN(C)C(=O)c2ccc(NC(C)=O)cc2OC[C@H](C)N(Cc2nccs2)C[C@@H]1C,2,-6,-1,0,-2,-9
C[C@H](CO)N1C[C@H](C)[C@H](CN(C)Cc2cccc3c2OCCCO3)OCc2cn(nn2)CCCC1=O,16,0,-1,0,2,7
COc1ccc(-c2ccc(SCC(=O)NC3CCCCC3)nn2)cc1OC,9,105*,2,nt,-8,-13
COC(=O)COc1ccc(S(=O)(=O)N2CCc3ccccc3C2)cc1C,15,-3,nt,nt,-26*,-7
C[C@@H]1CN([C@@H](C)CO)C(=O)c2cc(NC(=O)Nc3cccc4ccccc34)ccc2O[C@@H](C)CCCCO[C@@H]1CN(C)C(=O)CCCN(C)C,-1,-1,8,1,2,12
CC(C)C#Cc1cnc2c(c1)C(=O)N([C@H](C)CO)C[C@H](C)[C@H](CN(C)S(=O)(=O)c1cn(C)cn1)O2,3,19,-4,1,7,-1
Cc1ccsc1CN(C)Cc1nc(C2CC2)no1,nt,-10,-3,513*,1,-10
O=C(O)CC1(CC(=O)Nc2ccc(F)c(Cl)c2)CCCCC1,5,-23,-7,8,-23*,-7
CC(=O)N1[C@@H]2CN(S(C)(=O)=O)C[C@H]1C2c1ccc(-c2ccc(F)cc2)cc1 (some centres undefined),nt,21,nt,nt,-3,nt
COc1ccc(NC(=O)N(C)C[C@@H]2Oc3ncc(-c4ccccc4)cc3C(=O)N([C@H](C)CO)C[C@@H]2C)cc1,nt,-15,nt,1,-2,nt
COc1ccc2c3c(n(C)c2c1)[C@@H](CO)N(C(=O)c1ccccn1)CC31CN(C(C)=O)C1,nt,32,-1,0,1,nt
C[C@H](CO)N1C[C@H](C)[C@@H](CN(C)S(=O)(=O)c2ccc(F)cc2)Oc2c(NC(=O)c3cnccn3)cccc2C1=O,nt,21,-8,0,-3,11
O=C(O)c1cccc(NC(=O)c2ccc(COc3ccc(Cl)cc3)cc2)c1,1,-22,-15,nt,2,-21
COc1cc(OC)cc(-c2nc3ccccc3c(=O)n2OC(=O)c2ccc(Br)cc2)c1,nt,5,0,0,-25*,-10
COc1ccc(C(=O)Nc2ccc3c(c2)C(=O)N(C)C[C@@H](OC)[C@H](C)CN(C(C)=O)[C@H](C)CO3)cc1,11,-2,1,0,0,2
Cc1noc(C)c1NC(=O)N(C)C[C@H]1Oc2ccc(NC(=O)CCCN(C)C)cc2CC(=O)N([C@@H](C)CO)C[C@@H]1C,6,24,31*,-4,1,8
C[C@@H]1CN([C@H](C)CO)C(=O)c2cccc(NS(=O)(=O)c3ccc(Cl)cc3)c2O[C@H]1CN(C)C(=O)Nc1ccc2c(c1)OCO2,-4,-9,0,9,-4,-1
Cc1cc(C(=O)CSc2nnnn2-c2ccccc2)c(C)n1CCc1ccccc1,-3,27,nt,nt,nt,nt
O=C(Nc1cc(F)ccc1F)N1C[C@@H]2[C@H](c3ccccc31)[C@H](CO)N2Cc1ccncc1,-2,1,0,0,-43*,-25
Oc1ccc(N=Nc2n[nH]c(-c3ccc(Cl)cc3)n2)cc1,5,23,7,nt,-18*,-1
